High-throughput results from PubChem.
This is a sample that favours compounds with a hit; in the whole collection about 1.1% have one here.
FXIa inh – inhibitors of human coagulation factor XIa | P03951 | purified FXIa, Boc-Glu-Ala-Arg-AMC fluorogenic substrate | inhibition, % at 5 µM | actives 0.14% (n = 220,000) | AID 798;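 active = inhibition of at least 40%; inactive = inhibition below 40%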;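 also: fluorescence of freed AMC excited at 355 nm; 0% = enzyme without compound and 100% = no enzyme blank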
Target sequence (P03951 19-387 limits assumed): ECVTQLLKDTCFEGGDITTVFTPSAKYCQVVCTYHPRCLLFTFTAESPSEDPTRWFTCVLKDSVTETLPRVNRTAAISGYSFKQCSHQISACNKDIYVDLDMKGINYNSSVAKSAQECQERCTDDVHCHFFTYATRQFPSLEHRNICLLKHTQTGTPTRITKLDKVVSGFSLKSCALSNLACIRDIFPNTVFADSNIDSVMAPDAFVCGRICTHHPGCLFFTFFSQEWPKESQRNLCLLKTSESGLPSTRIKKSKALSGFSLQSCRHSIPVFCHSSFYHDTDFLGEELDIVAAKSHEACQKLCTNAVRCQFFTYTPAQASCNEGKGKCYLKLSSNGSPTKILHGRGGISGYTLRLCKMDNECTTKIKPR
Target sequence (P03951 388-625 limits assumed): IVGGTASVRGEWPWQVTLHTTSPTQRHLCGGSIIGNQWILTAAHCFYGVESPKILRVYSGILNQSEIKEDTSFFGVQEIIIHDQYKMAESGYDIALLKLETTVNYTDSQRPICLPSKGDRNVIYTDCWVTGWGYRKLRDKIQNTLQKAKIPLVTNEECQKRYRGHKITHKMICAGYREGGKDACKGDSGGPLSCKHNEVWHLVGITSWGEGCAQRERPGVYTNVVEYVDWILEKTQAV
KLK5 inh – blocks human kallikrein 5 protease activity. Q9Y337. recombinant hK5, fluorogenic AMC substrate cleavage. actives 0.59% (n = 210,000). inhibition, % at 5 µM;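 active = inhibition of 40% or more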;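 also: 0% = enzyme controls without compound and 100% = no-enzyme blanks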
Thrombin inh – blocks human thrombin protease activity; P00734; alpha-thrombin, Boc-VPR-AMC fluorogenic substrate cleavage; inhibition, % at 5 µM; actives 0.26% (n = 220,000);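 active = inhibition at or above 40%; inactive = inhibition below 40%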;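 also: 0% = enzyme with no compound and 100% = wells without enzyme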
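Test system: human alpha-thrombin protein / Dosing: one concentration per compound, 5 µM, with 0.2% DMSO / Medium: pH 7.5 Tris-saline with Tween 20 / Benchmarks: no-compound enzyme wells and no-enzyme blanks / Read-out basis: percent inhibition of thrombin substrate cleavage / Timing: reaction at room temperature / Measured by: fluorescence, ex 355 nm, em 460 nm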
FXIIa inh – inhibitors of human coagulation factor XIIa | purified FXIIa, Boc-QGR-AMC fluorogenic substrate, 2 h | inhibition, % at 5 µM | actives 0.3% (n = 220,000); in the data active = inhibition above about 40%;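 also: 0% = enzyme with no compound and 100% = blank without enzyme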
Biofilm kill mix – mixtures killing C. albicans biofilm; C. albicans biofilm persisters + clotrimazole, fluorescence viability; primary screen in compound mixtures of four per well; inhibition, % at 7.6 µM; actives 0.02% (n = 120,000); AID 1242;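 active = inhibition above 30.3% in the primary screen of four-compound pools, then above 30% when the compound was retested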;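 also: compounds exposed to preformed 24 h biofilms for 48 h; 0% = untreated biofilm control and 100% = clotrimazole plus chlorhexidine kill blank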
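System: C. albicans CAF4-2 wild-type biofilms; Medium: RPMI/MOPS medium, pH 7.0; Reagent: Clotrimazole, 50 µg/mL; Times: biofilm formation 24 h, compound exposure 48 h, 37 °C; Detection: 2-h Alamar Blue fluorescence, 535/590 nm excitation/emission; Evaluation: percent inhibition of biofilm viability.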
Lipid droplet – modulators of hepatic lipid droplet formation; AML12 mouse hepatocytes, oleate lipid droplets, BODIPY imaging; inhibition, % at 6.5 µM; actives 0.4% (n = 240,000);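 active = lipid droplet intensity inhibited by at least 50%, with more than 500 cells counted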
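Material – mouse AML12 hepatocyte cell line, fixed after treatment · Compound dosing – one dose, 6.5 µM compound · Times – compound with oleate, overnight · Measured by – Image-based BODIPY and DAPI two-channel analysis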
Numbers without * were called inactive; nt = no result shown.

SMILES	FXIa inh	KLK5 inh	Thrombin inh	FXIIa inh	Biofilm kill mix	Lipid droplet
COc1cc2c(=O)n(CCC(=O)NCC3CCCO3)c(=O)n(CC(=O)Nc3ccc(F)cc3)c2cc1OC (stereo not drawn)	nt	nt	nt	nt	nt	-2.0
COc1ccccc1C(=O)n1nc(-c2cccnc2)nc1N	-3.8	61.3*	nt	85.5*	nt	22.2
COC(=O)c1[nH]c2ccc(Cl)cc2c1NC(=O)CN1CCc2cc(OC)c(OC)cc2C1	0.1	-12.9	-6.2	8.5	nt	-32.2
Cc1ccc(C)n1-c1ccc(-c2nnco2)cc1	0.6	20.7	40.1*	-5.2	nt	nt
CCn1c(C(C)NC(C)=O)nc2ccccc21 (stereo not drawn)	5.5	56.6*	21.5	3.2	nt	nt
CCC(=O)Nc1cccc(C(=O)OCc2cccc([N+](=O)[O-])c2)c1	26.5	68.2*	40.8*	26.8	7.2	nt
COc1cc(NC(=O)C(=O)NCCN2CCNCC2)c(OC)cc1Cl	-9.9	-7.4	0.3	2.3	22.5	-7.7
CC(C)Cn1c(-c2ccccc2)nc2ccccc2c1=O	32.0	-3.4	1.1	41.6*	nt	nt
c1ccc(OCCN2CCN(C(c3ccccc3)c3ccccc3)CC2)cc1	nt	nt	nt	nt	nt	3.5
CCOC(=O)C1=C(C)OC(N)=C(C#N)C1c1cc2c(cc1[N+](=O)[O-])OCO2 (stereo not drawn)	-1.9	-1.0	74.1*	7.4	8.7	3.2
O=C(COc1ccc(Cl)cc1)NCCCNC(=O)c1ccncc1	nt	nt	nt	nt	nt	-3.2
COCCNC(=O)c1c[nH]c2ccc(S(=O)(=O)N3CCOCC3)cc2c1=O	nt	nt	nt	nt	nt	5.3
COC(=O)c1nc(NC(=O)c2ccccc2Cl)n[nH]1	7.1	48.2*	nt	81.9*	nt	10.6
Cc1nn(-c2ccccc2)nc1C(=O)Oc1cc(C(F)(F)F)nn1-c1ccccc1	-6.7	1.9	1.8	11.0	11.2	5.5
CCOc1ccc(NC(=S)N=Nc2c(O)[nH]c3ccccc23)cc1	-1.1	-6.4	-2.7	5.7	3.1	4.6
COc1ccc(NC(=O)C(Cl)=C(Cl)Cl)cn1	32.0	103.5*	-2.8	26.5	10.0	-3.6
O=C(c1ccc(-c2ccc(Cl)cc2)o1)N1CCN(c2ccc([N+](=O)[O-])cc2Cl)CC1	-6.4	-17.1	-11.2	-0.4	nt	-70.9
COCCNc1nnc(SCC(=O)c2c[nH]c3ccccc23)s1	8.0	38.7	100.8*	25.2	12.2	6.0
COc1ccc2c(c1)-c1nc(NC(=O)c3cccs3)sc1CC2	49.2*	-14.0	4.0	21.7	nt	nt
CCC(=O)n1nc(-c2cccnc2)nc1NCc1cccs1	1.9	2.3	100.1*	11.2	18.1	11.3
Cc1c(Cl)cccc1Nc1nc(N)nc(CN2CCc3ccccc3C2)n1	26.9	-26.3	0.5	43.1*	nt	-8.8
CCCNC(=O)CN(C1CCCCC1)S(C)(=O)=O	-7.6	-13.3	-5.1	6.8	nt	-14.2
COCCNc1nnc(SCC(=O)NNC(=O)c2ccccc2)s1	-2.9	-7.8	-15.6	-8.9	13.9	-7.8
CCCOc1cccc(C(=O)NC(=S)Nc2cccc(NC(=O)c3ccccc3Cl)c2)c1	8.3	-18.1	-1.6	9.3	20.6	-14.0
N=C(N)c1ccc(OCCCCCOc2ccc(C(=N)N)cc2)cc1	10.2	-1.4	24.7	45.9*	16.8	1.3
SMILES	FXIa inh	KLK5 inh	Thrombin inh	FXIIa inh	Biofilm kill mix	Lipid droplet
O=[N+]([O-])c1cccc(C=Nc2cc3c(cc2Br)OCCO3)c1	7.9	50.6*	12.4	-5.8	6.5	23.9
C=CCn1c(Cc2cccs2)nnc1SCC(=O)NCc1ccco1	47.6*	17.1	26.1	27.5	nt	nt
Cc1ccc(OC(F)F)c(NC(=O)Nc2cccc(C(F)(F)F)c2)c1	7.8	56.4*	18.6	19.7	nt	4.6
COc1ccc(-c2cc(C(F)(F)F)nc(SCc3cccc(C(=O)O)c3)n2)cc1	-6.1	-3.6	-2.2	0.5	nt	nt
CCCC(=O)n1nc(-c2cccnc2)nc1NCc1cccs1	6.7	nt	100.1*	13.1	13.3	-3.5
COc1ccc(NC(=O)NNC(=O)COc2ccc3cc(Br)ccc3c2)c(OC)c1	nt	nt	nt	nt	nt	7.6
CC1CCCC(C)N1C(=O)Cn1nnc(-c2ccc([N+](=O)[O-])cc2)n1 (stereo not drawn)	nt	nt	nt	nt	nt	6.4
O=C(N/N=C/c1cccc([N+](=O)[O-])c1)c1ccc2c(c1)OCCO2	16.4	0.9	1.6	12.3	nt	nt
c1ccc(-n2nnnc2CN2CCOCC2)cc1	8.0	-1.5	-0.1	14.4	3.0	-1.5
COc1ccc(N(C(C)C(=O)NC2CCCCCC2)S(C)(=O)=O)cc1 (stereo not drawn)	3.1	61.8*	28.3	12.9	nt	-8.6
O=[N+]([O-])c1cccc(S(=O)(=O)NCCOc2cccc3cccnc23)c1	nt	nt	nt	nt	nt	-2.5
Clc1ccc(-c2cc(-c3nnc4n3CCCCC4)c3ccccc3n2)cc1	1.0	-3.2	-2.4	12.1	8.4	-10.7
CN(C)S(=O)(=O)N1CCc2ccccc21	10.2	71.6*	24.3	23.2	nt	-3.1
COC(=O)c1[nH]c2cc(OC)ccc2c1NC(=O)CCN1CCCCC1	45.0*	30.7	14.4	28.0	nt	-4.5
O=C(O)/C(=C\c1cccc(OCc2ccccc2)c1)c1ccc(F)cc1	nt	nt	nt	nt	nt	4.2
c1ccc2c(-c3nnc4n3CCCCC4)cc(-c3ccncc3)nc2c1	2.9	19.8	45.3*	13.2	11.2	-1.1
CS(=O)(=O)N(CC(=O)NCc1ccccc1)C1CCCCC1	5.7	-7.9	-0.4	16.3	12.7	7.8
CCCc1c(C(=O)N/N=C/c2cccnc2)nnn1-c1nonc1N	nt	nt	nt	nt	nt	-0.8
CC1=C(C(=O)OCCOc2ccccc2)C(c2ccsc2)NC(=O)N1C (stereo not drawn)	54.0*	33.5	8.2	37.7	6.7	-6.7
Cc1nc2c3ccccc3nc(NNC(=O)CCC(=O)NC3CCCC3)n2n1	-3.4	50.0*	5.2	9.4	11.5	-12.1
CCCc1cc(=O)oc2cc(C)cc(OC(C)C(=O)NCc3ccncc3)c12 (stereo not drawn)	nt	nt	nt	nt	nt	11.9
O=C(COc1ccc(S(=O)(=O)Nc2ccc(Cl)cc2)cc1)N1CCOCC1	nt	nt	nt	nt	nt	3.1
FC(F)(F)c1cc(C(F)(F)F)c2ccc(N3CCN(c4ccc(Cl)cc4)CC3)nc2n1	-7.7	11.4	-1.2	2.0	nt	nt
C/C=C(/C)C(=O)O[C@@H]1c2c(ccc3ccc(=O)oc23)OC(C)(C)[C@@H]1OC(=O)/C(C)=C\C	4.8	-13.2	-0.5	9.0	15.7	-59.9
COc1cc2c(cc1OC)C(c1ccccc1)N(C(=O)c1cccc(S(C)(=O)=O)c1)CC2 (stereo not drawn)	nt	nt	nt	nt	nt	-5.9
CC12CCC(C(=O)NC(c3ccccc3)c3ccccc3)(OC1=O)C2(C)C (stereo not drawn)	12.5	37.2	13.4	55.0*	nt	3.9
CC(C)N(C)CCOC(=O)/C=C/c1ccccc1	-3.7	40.6*	6.1	14.9	3.3	1.2
